Assay results taken from ChEMBL document CHEMBL3352485 (J Med Chem, 2014).

Experiments:
Rattus norvegicus [1] = assay: Testosterone-suppressive activity in Crl:CD(SD) rat assessed as number of animal with plasma testosterone level below the limit of detection at 0.1 nmol/hr, sc through osmotic pumps measured after 6 days by RIA; assay type: functional
How it was run: (§1)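 Peptide was dissolved in distilled water or 50% DMSO as 0.1–2 mM pump solutions and delivered by ALZET osmotic pumps implanted subcutaneously in the back of 9-week-old male Crl:CD(SD) rats (n = 5) under ether. Controls received distilled-water pumps. After 6 days, rats were decapitated and plasma was recovered with aprotinin/EDTA. Testosterone was measured by RIA, and the number of rats below the detection limit (0.04 ng/mL) was counted.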

KiSS-1 receptor [2] = biological target: T1, KiSS-1 receptor (Homo sapiens, UniProt Q969F8); assay: Displacement of radioligand from human KISS1R transfected in CHO cells; assay type: cell-based
T1 sequence (Q969F8 whole entry): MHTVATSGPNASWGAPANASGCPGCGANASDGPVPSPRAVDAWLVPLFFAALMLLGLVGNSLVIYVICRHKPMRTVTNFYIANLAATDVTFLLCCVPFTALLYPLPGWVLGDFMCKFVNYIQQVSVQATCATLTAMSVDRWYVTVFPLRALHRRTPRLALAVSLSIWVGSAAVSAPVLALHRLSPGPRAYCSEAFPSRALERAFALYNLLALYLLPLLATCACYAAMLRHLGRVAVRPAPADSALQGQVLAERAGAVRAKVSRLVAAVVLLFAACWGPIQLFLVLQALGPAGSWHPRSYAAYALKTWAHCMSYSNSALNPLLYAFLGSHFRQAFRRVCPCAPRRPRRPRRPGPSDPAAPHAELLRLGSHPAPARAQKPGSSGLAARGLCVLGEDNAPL
How it was run: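 Binding used membrane fractions prepared from CHO cells expressing recombinant human KISS1R.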

KiSS-1 receptor [3] = biological target: T2, KiSS-1 receptor (Rattus norvegicus, UniProt Q924U1); assay: Agonist activity at rat KISS1R transfected in CHO cells assessed as intracellular calcium flux after 24 hrs by functional FLIPR assay; assay type: cell-based
T2 sequence (Q924U1 whole entry): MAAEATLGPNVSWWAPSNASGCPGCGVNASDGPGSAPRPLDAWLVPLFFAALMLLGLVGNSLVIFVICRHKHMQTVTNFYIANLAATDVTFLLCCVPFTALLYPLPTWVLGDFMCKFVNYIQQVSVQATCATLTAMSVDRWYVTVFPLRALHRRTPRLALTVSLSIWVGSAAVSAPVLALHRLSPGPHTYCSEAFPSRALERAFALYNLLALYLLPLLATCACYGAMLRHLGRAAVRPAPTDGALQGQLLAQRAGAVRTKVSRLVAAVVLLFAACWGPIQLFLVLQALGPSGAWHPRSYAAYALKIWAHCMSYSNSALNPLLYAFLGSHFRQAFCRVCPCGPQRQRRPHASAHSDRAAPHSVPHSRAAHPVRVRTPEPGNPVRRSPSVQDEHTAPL

KiSS-1 receptor [4] = biological target: T1, KiSS-1 receptor; assay: Agonist activity at human KISS1R transfected in CHO cells assessed as intracellular calcium flux after 24 hrs by functional FLIPR assay; assay type: cell-based
How it was run: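 CHO cells stably expressing human KISS1R were seeded at 15 000 cells/mL, cultured 24 h, then loaded with fluo-3 for 1 h at 37 °C in HBSS/HEPES (pH 7.4) with probenecid and FBS. Cells were washed in HBSS with 2.5 mM probenecid. Peptides came from 1 mM DMSO stocks diluted in buffer containing probenecid, 0.2% BSA and 0.1% CHAPS. Fluorescence was recorded on FLIPR for 3 min; peak counts over 0–180 s gave agonist activity.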

Rattus norvegicus [5] = assay: Testosterone-suppressive activity in Crl:CD(SD) rat assessed as number of animal with plasma testosterone level below the limit of detection at 0.5 nmol/hr, sc through osmotic pumps measured after 6 days by RIA; assay type: functional; how it was run: as §1
Rattus norvegicus [6] = assay: Testosterone-suppressive activity in Crl:CD(SD) rat assessed as number of animal with plasma testosterone level below the limit of detection at 0.3 nmol/hr, sc through osmotic pumps measured after 6 days by RIA; assay type: functional; how it was run: as §1
KiSS-1 receptor [7] = biological target: T2, KiSS-1 receptor; assay: Displacement of radioligand from rat KISS1R transfected in CHO cells; assay type: cell-based
Rattus norvegicus [8] = assay: Testosterone-suppressive activity in Crl:CD(SD) rat assessed as number of animal with plasma testosterone level below the limit of detection at 2 nmol/hr, sc through osmotic pumps measured after 6 days by RIA; assay type: functional; how it was run: as §1

CNC(=N)NCCC[C@H](NC(=O)[C@H](CC(C)C)NC(=O)NNC(=O)[C@H](Cc1ccccc1)NC(=O)[C@@H](NC(=O)[C@H](CC(N)=O)NC(=O)[C@@H](Cc1c[nH]c2ccccc12)NC(=O)[C@@H](Cc1ccc(O)cc1)NC(=O)c1ccccc1)[C@@H](C)O)C(=O)N[C@@H](Cc1c[nH]c2ccccc12)C(N)=O
Activity (Rattus norvegicus [1]): 0 rats (n = 5) | Ki (KiSS-1 receptor [2]): 0.027 nM | EC50 (KiSS-1 receptor [3]): 1.7 nM | EC50 (KiSS-1 receptor [4]): 0.44 nM

CNC(=N)NCCC[C@H](NC(=O)[C@H](CC(C)C)NC(=O)NNC(=O)[C@H](Cc1ccccc1)NC(=O)[C@@H](NC(=O)[C@H](CC(N)=O)NC(=O)[C@@H](Cc1c[nH]c2ccccc12)NC(=O)[C@H](N)Cc1ccc(O)cc1)C(C)C)C(=O)N[C@@H](Cc1c[nH]c2ccccc12)C(N)=O
Activity (Rattus norvegicus [5]): 0% | Ki (KiSS-1 receptor [2]): 0.028 nM | EC50 (KiSS-1 receptor [3]): 2.2 nM | EC50 (KiSS-1 receptor [4]): 0.31 nM

CNC(=N)NCCC[C@H](NC(=O)[C@H](CC(C)C)NC(=O)NNC(=O)[C@H](Cc1ccccc1)NC(=O)[C@H](CO)NC(=O)[C@@H](NC(=O)[C@@H](Cc1ccncc1)NC(=O)[C@H](N)Cc1ccc(O)cc1)[C@@H](C)O)C(=O)N[C@@H](Cc1c[nH]c2ccccc12)C(N)=O
EC50 (KiSS-1 receptor [3]): 32 nM | EC50 (KiSS-1 receptor [4]): 1.3 nM

CNC(=N)NCCC[C@H](NC(=O)[C@H](CC(C)C)NC(=O)NNC(=O)[C@H](Cc1ccccc1)NC(=O)[C@@H](NC(=O)[C@H](CC(N)=O)NC(=O)[C@@H](Cc1ccncc1)NC(=O)[C@H](N)Cc1ccc(O)cc1)C(C)(C)C)C(=O)N[C@@H](Cc1c[nH]c2ccccc12)C(N)=O
EC50 (KiSS-1 receptor [3]): 22 nM | EC50 (KiSS-1 receptor [4]): 1.5 nM

CNC(=N)NCCC[C@H](NC(=O)[C@H](CC(C)C)NC(=O)NNC(=O)[C@H](Cc1ccccc1)NC(=O)[C@@H](NC(=O)[C@H](C)NC(=O)[C@@H](Cc1c[nH]c2ccccc12)NC(=O)[C@H](N)Cc1ccc(O)cc1)[C@@H](C)O)C(=O)N[C@@H](Cc1c[nH]c2ccccc12)C(N)=O
EC50 (KiSS-1 receptor [3]): 13 nM | EC50 (KiSS-1 receptor [4]): 0.63 nM

CC(C)C[C@H](NC(=O)CNC(=O)[C@H](Cc1ccccc1)NC(=O)[C@H](CO)NC(=O)[C@H](CC(N)=O)NC(=O)[C@H](Cc1c[nH]c2ccccc12)NC(=O)[C@H](CC(N)=O)NC(=O)[C@@H](N)Cc1ccc(O)cc1)C(=O)N[C@@H](CCCNC(=N)N)C(=O)N[C@@H](Cc1ccccc1)C(N)=O [KISSPEPTIN-10]
Ki (KiSS-1 receptor [2]): 0.035 nM | EC50 (KiSS-1 receptor [4]): 0.96 nM

CNC(=N)NCCC[C@H](NC(=O)[C@H](CC(C)C)NC(=O)NNC(=O)[C@H](Cc1ccccc1)NC(=O)[C@@H](NC(=O)[C@H](CC(N)=O)NC(=O)[C@@H](Cc1ccncc1)NC(=O)[C@H](N)Cc1ccc(O)cc1)[C@@H](C)O)C(=O)N[C@@H](Cc1c[nH]c2ccccc12)C(N)=O
Ki (KiSS-1 receptor [2]): 0.086 nM | EC50 (KiSS-1 receptor [3]): 5.7 nM | EC50 (KiSS-1 receptor [4]): 1.6 nM

CNC(=N)NCCC[C@H](NC(=O)[C@H](CC(C)C)NC(=O)NNC(=O)[C@H](Cc1ccccc1)NC(=O)[C@H](CO)NC(=O)[C@H](CC(N)=O)NC(=O)[C@@H](Cc1ccncc1)NC(=O)[C@H](N)Cc1ccc(O)cc1)C(=O)N[C@@H](Cc1c[nH]c2ccccc12)C(N)=O
Activity (Rattus norvegicus [6]): 40% | Ki (KiSS-1 receptor [7]): 0.13 nM | Activity (Rattus norvegicus [1]): 0 rats (n = 5) | Activity (Rattus norvegicus [5]): 60% | Activity (Rattus norvegicus [8]): 80% | Ki (KiSS-1 receptor [2]): 0.074 nM | EC50 (KiSS-1 receptor [3]): 6 nM | EC50 (KiSS-1 receptor [4]): 0.87 nM

CNC(=N)NCCC[C@H](NC(=O)[C@H](CC(C)C)NC(=O)NNC(=O)[C@H](Cc1ccccc1)NC(=O)[C@H](Cc1c[nH]c2ccccc12)NC(=O)[C@H](CC(N)=O)NC(=O)[C@@H](Cc1ccncc1)NC(=O)[C@H](N)Cc1ccc(O)cc1)C(=O)N[C@@H](Cc1c[nH]c2ccccc12)C(N)=O
EC50 (KiSS-1 receptor [3]): 7.4 nM | EC50 (KiSS-1 receptor [4]): 0.59 nM
